LANA-H2A inh: blocks KSHV LANA binding to histone H2A/H2B | cell-free LANA-H2A/H2B peptide, fluorescence polarization | inhibition, % (test concentration not listed) | hit rate 0.6% among 320,000; in the data active = inhibition mostly above about 10%, no sharp cut-off; inactive = mostly below about 6.7%
TAAR1 agonist: agonists of human TAAR1; activation, % at 3 µM; AID 624467; Q96RJ0; CHO RD-HGA16 TAAR1, Fluo-8 calcium fluorescence; vehicle wells 0%, saturating PEA agonist 100%; hit rate 0.99% among 360,000;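 active = activation above the mean activation of all test compounds in the run plus 3 SD, cut at about 38% in these data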
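test system = CHO RD-HGA16 cells carrying human TAAR1 plus Gα16 | schedule = 17-24 h seeding, 75 min 37 °C dye, 30 min RT | compound dosing = 3 µM single concentration | control set = DMSO and PEA EC100 | replicates = n 1 | signal = Fluo-8 fluorescence, 5 s baseline then 140 s kinetic read | measure = percent activation vs PEA EC100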
TAAR1 antagonist: human TAAR1 antagonism | AID 624466 | CHO RD-HGA16 TAAR1, Fluo-8 calcium fluorescence, antagonist | hit rate 1.5% among 360,000 | Q96RJ0 | inhibition, % at 3 µM;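 active = inhibition above a per-plate cutoff, the mean inhibition of test compounds on that plate plus 3 SD, cut at about 49% in these data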;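 note: 0% = DMSO plus EC80 beta-PEA response and 100% = DMSO alone without agonist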
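Test system: RD-HGA16 CHO cells with stable hTAAR1 and Gα16 / Probe or stimulus: EC80 β-phenethylamine stimulus / Times: seeding 17-24 h prior, 75-min 37 °C, 30-min RT dye loading / Detection: Fluo-8 calcium-sensitive fluorescence / Read-out basis: % inhibition scaled between DMSO and EC80 PEA controls / Repeats: singlicate, one well per test compound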
TRPML3 agonist: activates the human TRPML3 channel. HEK293 TRPML3-YFP, Fluo-8 calcium fluorescence; 100% = the carbachol control signal. activation, % at 3 µM. hit rate 0.29% among 220,000;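 active = activation above its plate's cutoff, the mean activation of the plate's test wells plus 3 SD, cut at about 12% in these data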;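 note: 0% = DMSO only wells and 100% = carbachol wells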
Target sequence (Q8TDD5 whole entry, looked up): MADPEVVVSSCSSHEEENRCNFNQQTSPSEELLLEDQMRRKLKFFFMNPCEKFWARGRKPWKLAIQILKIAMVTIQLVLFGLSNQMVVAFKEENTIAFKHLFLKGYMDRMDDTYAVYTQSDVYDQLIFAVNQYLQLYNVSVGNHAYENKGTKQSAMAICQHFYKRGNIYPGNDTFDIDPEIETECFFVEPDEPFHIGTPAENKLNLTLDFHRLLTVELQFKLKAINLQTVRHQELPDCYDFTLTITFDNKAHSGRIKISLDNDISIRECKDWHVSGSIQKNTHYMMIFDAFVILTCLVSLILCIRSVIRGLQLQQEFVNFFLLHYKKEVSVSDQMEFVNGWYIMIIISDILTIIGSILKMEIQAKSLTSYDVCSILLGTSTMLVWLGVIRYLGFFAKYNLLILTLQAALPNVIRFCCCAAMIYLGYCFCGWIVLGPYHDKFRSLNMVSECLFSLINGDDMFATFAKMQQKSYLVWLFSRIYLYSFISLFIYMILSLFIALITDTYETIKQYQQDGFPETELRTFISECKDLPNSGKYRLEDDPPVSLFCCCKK
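Material: HEK293 cells stably carrying human TRPML3-YFP; compound dosing: single dose, 3 µM final nominal compound, 0.3% DMSO final; incubation: 1-h 37 °C dye load, 5-s basal, 120-s post-compound reads; technique: Fluo-8 intracellular calcium fluorescence, excitation 470-495 nm, emission 515-575 nm; read-out basis: percent activation from peak-to-basal fluorescence ratio, scaled between DMSO and carbachol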
GPR7 antagonist: human neuropeptides B/W receptor 1 antagonism; P48145; GPR7-expressing cells, fluorescence antagonist assay; inhibition, % at 4.4 µM; hit rate 1.1% among 290,000; AID 1861; in the data active = inhibition above about 16%, passing the limit was not always enough;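 note: cells stimulated with the agonist NPW; 0% = agonist with vehicle and 100% = vehicle without agonist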
TRPN1 ag: agonists of zebrafish TRPN1 channel; HEK293 zebrafish TRPN1-YFP, Fluo-8 calcium fluorescence; 100% = response to 87 µM carbachol; activation, % at 3 µM; hit rate 0.18% among 220,000;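 active = activation above its plate's cutoff, the mean activation of test wells on that plate plus 3 SD, cut at about 19% in these data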;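 note: 0% = DMSO alone and 100% = 87 µM carbachol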
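System: zebrafish TRPN1-YFP in HEK293 cells / Dosing: 3 µM single point / Timing: dye loading 1 h at 37 °C, then 30 min room temperature / Signal: Fluo-8 calcium fluorescence, excitation 470-495 nm, emission 515-575 nm / Read-out basis: percent activation from peak over basal fluorescence ratio, control-normalized / Control set: high carbachol 87 µM, low DMSO alone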
GPR7 antag cf: human GPR7 antagonism, confirmation assay. shares compounds with GPR7 antagonist. GPR7-expressing cells, calcium fluorescence antagonist mode. inhibition, % at 4.4 µM. hit rate 52% among 2,400. AID 1952; in the data active = inhibition above about 24%;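 note: stimulated with the GPR7 agonist NPW; 0% = agonist plus vehicle and 100% = vehicle alone without agonist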
MCHR1 antagonist: antagonizes human MCHR1, a GPR7 antagonist counter-screen | MCHR1-expressing cells, fluorescence antagonist assay | hit rate 62% among 2,400 | shares compounds with GPR7 antagonist | inhibition, % at 4.4 µM;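 note: 0% = vehicle with agonist and 100% = vehicle without agonist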
nonsel antag count: nonselective antagonist in TAAR1 antagonist counter-screen | shares compounds with TAAR1 antagonist | counterscreen cell line, calcium fluorescence, antagonist mode | inhibition, % at 3 µM | hit rate 77% among 2,400 | AID 651780;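 note: CHO-Ga16 host cells stimulated with ATP at an EC80 level; 0% = agonist EC80 plus vehicle and 100% = vehicle without agonist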
TAAR1 ant conf: confirmation of human TAAR1 antagonists; shares compounds with TAAR1 antagonist; TAAR1-expressing cells, fluorescence antagonist read-out; inhibition, % at 3 µM; hit rate 40% among 2,400; AID 651785; in the data active = inhibition above about 49%;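 note: CHO-Ga16 host cells challenged with agonist PEA near its EC80; 0% = agonist at EC80 plus vehicle and 100% = vehicle with no agonist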
Ga16 ag counter: nonselective Ga16 agonism, counter-screen. shares compounds with TAAR1 antagonist. Ga16-expressing cells, calcium fluorescence, agonist counterscreen. activation, % at 3 µM. hit rate 18% among 2,400. AID 651953; in the data active = activation above about 12%;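 note: 0% = vehicle wells and 100% = saturating stimulus response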
TAAR1 ag counter: counter-screen for human TAAR1 antagonists: TAAR1 agonists; shares compounds with TAAR1 antagonist; hTAAR1 cell line, fluorescence activation, agonist mode; activation, % at 3 µM; hit rate 2% among 2,400; AID 651955; in the data active = activation above about 37%;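 note: CHO cells stably expressing TAAR1 with calcium dye readout; 0% = DMSO vehicle and 100% = full agonist response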
Numbers without * were called inactive; / = no result given. Shown are actives, neighbours in structure and some others; about 3.4% of the full set was active somewhere. Cut-off read from the data, not from the text of the source, unless noted: active = inhibition above about 22%; inactive = the rest.

SMILES | LANA-H2A inh | TAAR1 agonist | TAAR1 antagonist | TRPML3 agonist | GPR7 antagonist | TRPN1 ag | GPR7 antag cf | MCHR1 antagonist | others
COc1ccc(-c2cc(-c3ccccc3)[n+](C)c(-c3ccccc3)c2)cc1 | 2 | 6 | 13 | 1 | 33* | 0 | 42* | 38*
CSCCC(c1nnnn1-c1c(C)cccc1C)N1CCC2(CC1)C(=O)NCN2c1ccccc1 (stereo not given) | / | 1 | 24 | / | / | / | / | /
COc1ccc(-[n+]2c(-c3ccccc3)cc(-c3ccc(C)cc3)cc2-c2ccccc2)cc1 | 3 | 6 | 11 | / | 72* | / | 70* | 65*
c1cc2n(c1)-c1c(ccc3c1OCO3)CNC2c1ccc2c(c1)OCO2 (stereo not given) | -2 | 8 | 2 | 1 | 25* | 1 | 49* | 30*
COc1ccc(C2=CC(c3ccc4c(c3)OCO4)c3c(c4ccccc4oc3=O)O2)cc1OC (stereo not given) | / | 2 | -12 | / | / | / | / | /
Cc1c(C=C2C(=O)NC(=O)NC2=O)c(=O)n(-c2ccccc2)n1C | -3 | 3 | 2 | 0 | -10 | 1 | / | /
CCCOc1ccc(N2C(=O)CC(N3CC=C(c4ccccc4)CC3)C2=O)cc1 (stereo not given) | -1 | 3 | 7 | 1 | -12 | -2 | / | /
Nc1ccccc1-[n+]1c(-c2ccccc2)cc(-c2ccccc2)cc1-c1ccccc1 | 4 | 0 | -8 | 1 | 84* | -1 | 76* | 66*
O=P(NC(c1ccccc1)c1ccccc1)(Oc1ccccc1)Oc1ccccc1 | 7 | 5 | 64* | 0 | 26* | -2 | 32* | 47* | nonsel antag count=32*;TAAR1 ant conf=65*;Ga16 ag counter=7;TAAR1 ag counter=4
Fc1ccc(NC(=S)N2Cc3ccccc3-n3nncc3C2)cc1 | / | 1 | 2 | / | / | / | / | /
COc1ccc(NP(=O)(Nc2ccc(OC)cc2)Oc2ccccc2)cc1 | -1 | 5 | 28 | 0 | 7 | -2 | / | /
CC1=CC(C)CC(C)OC(=O)CC(c2ccc(O)cc2)NC(=O)C(Cc2c(Br)[nH]c3ccccc23)N(C)C(=O)C(C)NC(=O)C(C)C1 (stereo not given) | / | 1 | 1 | / | / | / | / | /
O=C(O)C1(c2ccc(Cl)cc2)CCC1 | 0 | 0 | 2 | 0 | -13 | 0 | / | /
c1ccc2c(c1)Sc1ccccc1N2CC1CN2CCC1CC2 (stereo not given) | 2 | 1 | -8 | 3 | 30* | 6 | 47* | 41*
O=C(COc1ccc(Cl)cc1)N1CCN(Cc2ccc([N+](=O)[O-])cc2)CC1 | -1 | 3 | 20 | 3 | 30* | 5 | 28* | 46*
COc1ccccc1Sc1ccccc1CC(C)N (stereo not given) | -5 | 13 | 10 | 0 | 9 | 0 | / | /
O=c1[nH]c2ccccc2n1C1CCN(C(c2ccccc2OC(F)(F)F)c2nnnn2Cc2ccccc2)CC1 (stereo not given) | / | 2 | 40 | / | / | / | / | /
Cc1nonc1-c1nc(-c2nonc2N)n[nH]1 | 3 | 2 | -5 | 1 | 32* | 1 | 13 | 4
COCCOC(=O)c1c(N)n(Cc2ccc(OC)cc2)c2nc3ccccc3nc12 | 9 | 16 | 0 | 0 | 30* | 0 | 21 | 19
O=C1CCC2(O)C3Cc4ccc(O)c5c4C2(CCN3Cc2ccoc2)C1O5 (stereo not given) | / | 4 | -20 | / | / | / | / | /
CCOc1cc(CNCCc2cccc(F)c2)ccc1OC | -3 | 22 | -14 | / | 8 | / | / | /
CC(C)OC(=O)C1C(c2ccc(I)cc2)CC2CCC1N2C (stereo not given) | / | 2 | -13 | / | / | / | / | /
CN1/C(=C\C=C\C2=[N+](C)c3ccc4ccccc4c3C2(C)C)C(C)(C)c2ccccc21 | -38 | / | / | 29* | 87* | 24* | 102* | 104*
CCCCCCCCc1ccc(O)cc1 | / | -1 | -7 | / | / | / | / | /
O=C1CC(N2CC=C(c3ccccc3)CC2)C(=O)N1c1ccc(F)cc1 (stereo not given) | 0 | 3 | -5 | 0 | 24* | 1 | 5 | 8
SMILES | LANA-H2A inh | TAAR1 agonist | TAAR1 antagonist | TRPML3 agonist | GPR7 antagonist | TRPN1 ag | GPR7 antag cf | MCHR1 antagonist | others
CC(C)(C)n1nnnc1C(CCc1ccccc1)N1CCC(n2c(=O)[nH]c3ccccc32)CC1 (stereo not given) | / | 19 | 41 | / | / | / | / | /
OC(c1cccc(Cl)c1)(c1cccc(Cl)c1)C1CN2CCC1CC2 (stereo not given) | 0 | 12 | 30 | 1 | 34* | 2 | 44* | 51*
COc1ccc(C2NCc3ccc4c(c3-n3cccc32)OCO4)cc1O (stereo not given) | 5 | / | / | 1 | 50* | 1 | 53* | 37*
Cc1nc2cc(C(F)(F)F)ccc2n1C1CCN(Cc2nnnn2Cc2cccs2)CC1 | -2 | 28 | 31 | 4 | 32* | 6 | 47* | 38*
CCOc1ccc(Cl)cc1CNCCc1ccc(F)cc1 | -1 | 15 | -6 | 1 | 33* | 0 | 30* | 29*
COc1ccc(CCN)cc1S(N)(=O)=O | / | 1 | -10 | / | / | / | / | /
COc1ccccc1-n1c(O)c(/C=C2\C=Nc3ccccc32)c(=O)[nH]c1=O | -7 | 8 | -7 | / | 29* | / | 39* | 53*
COc1ccc(C(=O)C2CCCN(CCc3ccccc3)C2)cc1OC (stereo not given) | / | 1 | -5 | / | / | / | / | /
CN1CC=C(/C=C/c2ccc(-c3ccccc3)cc2)CC1 | -2 | / | / | / | 51* | / | 63* | 51*
CC(=O)Nc1nnc(CCN(CCc2nnc(NC(C)=O)s2)[N+](=O)[O-])s1 | 0 | 4 | 10 | 0 | 32* | -2 | -8 | -5
CCCCCCCn1c(=O)c(C(=O)Nc2cnccn2)c(O)c2ccccc21 | -4 | 1 | -18 | 1 | -8 | 1 | / | /
